# Calpain2 inh: blocks pig calpain II enzyme activity | inhibition, % at 16 µM | purified calpain II, fluorogenic peptide substrate, 30 min | AID 1236 | 220,000 tested, 0.37% active;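 active means inhibition above about 50%, limit read from the data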
# Mdm2 ligase inh: blocks human Mdm2 ubiquitin ligase activity; cell-based MDM2 ubiquitination luciferase reporter, 2 h; 0 = plate control, 100 = twice control, blank-subtracted; signal enhancement, % at 5 µM; 210,000 tested, 0.11% active;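 active means signal enhancement of 30% or more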;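 further: luminescence tracks abundance of the self-degrading MDM2-luciferase fusion protein; higher signal means inhibition of MDM2 E3 ligase activity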
#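 Timing – 2 h compound exposure at 37 °C · Assay system – mammalian cells stably expressing self-ubiquitinating, self-degrading MDM2 E3–luciferase fusion · Amount – 2000 cells seeded into each well · Measure – % luminescence enhancement versus blank-corrected plate control mean · Measured by – SteadyLite luminescence, 15 min reagent step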
# Hsp70 activator: switches on Hsp70 transcription | HeLa Hsp70 promoter luciferase reporter, luminescence; scaled: vehicle 0, proteasome-inhibitor control 100% | activation, % at 10 µM | 200,000 tested, 0.04% active | AID 1203;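 active means activation above the mean across all tested compounds plus 3 SD, cutoff set per campaign, cut at about 5.5% in these data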;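 further: 100% = MG132 at 30 µM as the positive control and 0% = DMSO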
# Pf gametocyte: P. falciparum stage V gametocyte viability inhibition | P. falciparum stage V gametocytes, ATP luminescence, 24 h | 150,000 tested, 0.065% active | inhibition, % at 10.9 µM;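 active means inhibition above the mean plus 3 SD of compounds within the control limits, set per campaign, cut at about 38% in these data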;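 further: 0% = DMSO wells and 100% = medium only without gametocytes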
# Wee1 degr inh: inhibitors of human Wee1 degradation | P30291 | HeLa Luc-Wee1K328M stability, luciferase luminescence; 100% = proteasome inhibitor MG132 effect | reporter increase, % at 5 µM | 220,000 tested, 1.2% active;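 active means activation above the mean of all tested compounds plus 3 SD, set per screening run, cut at about 8.8% in these data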;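 further: cells exposed to compound for 20 h before luminescence read; 0% = DMSO alone and 100% = MG132 at 30 µM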
# Target sequence (P30291 whole entry K328M): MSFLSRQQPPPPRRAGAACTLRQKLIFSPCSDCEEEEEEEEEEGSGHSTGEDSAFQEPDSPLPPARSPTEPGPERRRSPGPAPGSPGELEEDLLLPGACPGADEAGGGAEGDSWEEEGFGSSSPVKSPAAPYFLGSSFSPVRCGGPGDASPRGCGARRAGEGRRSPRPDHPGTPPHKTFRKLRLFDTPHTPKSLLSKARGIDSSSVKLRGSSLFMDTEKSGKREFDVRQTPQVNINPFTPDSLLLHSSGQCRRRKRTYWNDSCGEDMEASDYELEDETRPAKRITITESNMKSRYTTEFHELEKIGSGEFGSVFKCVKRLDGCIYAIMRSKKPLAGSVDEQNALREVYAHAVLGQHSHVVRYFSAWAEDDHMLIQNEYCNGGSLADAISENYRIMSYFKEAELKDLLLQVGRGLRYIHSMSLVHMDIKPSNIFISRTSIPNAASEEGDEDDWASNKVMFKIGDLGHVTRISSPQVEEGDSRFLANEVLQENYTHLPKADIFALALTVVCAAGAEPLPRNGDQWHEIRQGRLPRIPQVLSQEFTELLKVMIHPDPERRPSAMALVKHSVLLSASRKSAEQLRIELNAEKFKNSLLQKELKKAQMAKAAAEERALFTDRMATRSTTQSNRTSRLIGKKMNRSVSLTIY
# * marks the source's active call; other numbers are inactive results; i = inactive; . = no result given. This is a sample that favours compounds with a hit; in the whole collection about 1.5% have one here.
SMILES,Calpain2 inh,Mdm2 ligase inh,Hsp70 activator,Pf gametocyte,Wee1 degr inh
CCOc1ccc(C(=O)CSCCC(=O)O)cc1,-11,-27,0,8,2
O=C(CC1C(=O)NCCN1Cc1c(F)cccc1Cl)NCCc1ccccn1 (stereo not given),-13,0,0,26,9.5*
O=C(O)c1ccc(COc2ccccc2Cl)cc1,-19,-3,0,.,9.1*
CCOC(=O)C1CCCN(C(=O)c2ccc(CNc3c(N4CCC(C)CC4)c(=O)c3=O)cc2)C1 (stereo not given),25,92*,0,.,-1
CCOC(=O)CNC(=S)N(CCCN1CCCCC1)Cc1cccs1,3,-4,0,0,9.8*
CCOCCCNC(=O)/C(C#N)=C/c1cc(C)c(O)c(C)c1,4,2,0,19,8.9*
Cc1ccc([N+](=O)[O-])cc1NC(=O)Nc1cccc(F)c1,-24,-16,.,.,-1
COc1ccc(NC(=O)CCN2C(=O)c3cccc([N+](=O)[O-])c3C2=O)cc1,.,.,.,14,.
Cc1ccc2cc(C#N)c(SCC(=O)NNC(=O)Cc3ccccc3)nc2c1,59*,-11,0,1,5
O=C(O)c1ccc2c(c1)N(Cc1ccccc1F)C(=O)c1ccccc1S2=O (stereo not given),-16,71*,0,.,-2
CSCCC(NC(=O)OC(C)(C)C)C(=O)Oc1ccc2c(=O)c(-c3ccc4c(c3)OCCO4)coc2c1 (stereo not given),-168,-27,0,-9,9.9*
CC(C)CC(c1nnnn1C1CCCC1)N1CCC(C(N)=O)CC1 (stereo not given),51*,-14,0,17,2
Cc1ccc(C)c(NC(=O)CCC(=O)N/N=C/c2ccc3c(c2)OCO3)c1,7,1,1,-17,10*
O=C(Cn1nc(-c2ccc3c(c2)OCCO3)ccc1=O)Nc1cccc(NC(=O)c2ccccn2)c1,62*,-14,0,.,-1
O=C(N/N=C1\CC(c2ccccc2)Oc2ccccc21)c1ccccn1 (stereo not given),-57,-19,0,-9,-1
O=C(c1ccccc1)N1CCc2ccccc21,5,-9,0,.,0
Cc1c(C(c2ccccc2Br)c2c(C)n(C)n(-c3ccccc3)c2=O)c(=O)n(-c2ccccc2)n1C,.,.,.,-7,.
COC(=O)c1ccc(NC(=O)C2CCN(S(C)(=O)=O)CC2)cc1,-14,-7,1,.,11*
O=C(Nc1c(C(=O)O)oc2ccc(Br)cc12)c1ccccc1,6,-19,0,.,13*
CCCCCN1CC(O)=C(c2nc3ccccc3[nH]2)C1=N,-2,-3,0,-14,10*
Cc1ccc2nc(-c3ccsc3)c(NC3CCCC3)n2c1,i,-13,0,0,10*
O=C(C[n+]1ccccc1)Nc1ccccc1Br,-35,11,0,-4,-2
O=C1NC(=Nc2ccc(F)cc2)SC1Cc1ccc(F)cc1 (stereo not given),-9,-16,.,-1,3
COc1cccc2cc(C(=O)OCc3ccccc3)c(=O)oc12,.,.,.,5,.
N#Cc1cccc(C#N)c1Oc1ccc(S(=O)(=O)Nc2ccccc2)cc1,24,-15,.,1,-1
SMILES,Calpain2 inh,Mdm2 ligase inh,Hsp70 activator,Pf gametocyte,Wee1 degr inh
c1ccc(C2Nc3ccccc3-c3nc4ccccc4n32)nc1 (stereo not given),-362,-19,0,.,-1
O=S(=O)(Cc1ccccc1)NCC1CCCN(Cc2ccc(F)c(F)c2)C1 (stereo not given),65*,-9,0,12,-3
COc1cc(OC)cc(-c2c(-c3cccs3)c3cc(-c4ccc5c(c4)OCCO5)ccc3n2C)c1,.,.,.,-7,.
CC(C)c1ccc(CNc2ccc([N+](=O)[O-])cn2)cc1,94*,-2,0,9,1
CCN(CC)C(=O)c1[nH]cnc1C(=O)N[C@H](C)c1ccccc1,.,.,.,19,.
CC(C)(C)c1nc(NCCO)c2nnn(Cc3ccccc3)c2n1,.,.,.,10,.
O=C(Nc1ccc2c(c1)CCC2)c1cnc(Cl)c(Cl)c1,-29,-26,0,-3,-2
CC(NC(=O)CCc1nnc(CCCc2ccccc2)o1)c1ccccc1 (stereo not given),-23,19,0,50*,0
O=C(c1ncc[nH]1)c1ccco1,13,-9,0,.,-1
COc1cccc(CN(C)CC(=O)Nc2cccc(C(F)(F)F)c2)c1OC,63*,-6,0,.,1
O=C(C[C@H]1C/C=C\CCCC(=O)OC[C@H]2CCCN2C1=O)NCCO,.,.,.,-10,.
O=C(N/N=C/c1cccc2nccnc12)c1ccncc1,8,-13,.,-26,9.8*
O=C1CC2C(=O)NCCN2C(=NC(=O)c2ccc(Cl)cc2)N1 (stereo not given),92*,-3,0,9,-1
Cn1c(=O)c2c(nc(N3CCN(Cc4ccccc4)CC3)n2CCCc2ccccc2)n(C)c1=O,-7,-4,0,.,10*
COc1ccc(CC(NC(C)=O)C(=O)NC2CCN(c3nc(C)cc(C)c3C#N)CC2)c(OC)c1 (stereo not given),-85,0,0,.,9.4*
O=C(/C=C/c1ccccc1)NC(=S)Nc1ncccn1,-20,.,.,.,3
CCC(C)[C@H](NC(=O)OC(C)(C)C)C(=O)N/N=C/C1=Cc2ccccc2OC1 (stereo not given in full),-197,-14,0,.,0
O=C(NCCC(c1ccccc1)c1ccccc1)c1cnc2sccn2c1=O,-20,-11,0,3,11*
CCOC(=O)C1=C(CNCCc2ccc(Cl)cc2)NC(=O)NC1c1ccc2c(c1)OCO2 (stereo not given),53*,-15,0,7,0
COC(=O)C1CCN(C(=O)CCC2CCCCC2)CC1,-11,-16,0,14,1
C=CCNCCOc1ccc(C)cc1[N+](=O)[O-],-44,0,0,-15,2
Cc1ccc(-c2noc(COc3ccccc3C)n2)cc1,-13,-4,0,.,-2
CCOC(=O)c1c(C)[nH]c(C(=O)CSc2nnc(-c3ccncc3)n2CC)c1C,2,-10,0,.,2
FC(F)(F)c1cccc(NCc2n[nH]c(=S)n2C2CCCCC2)c1,56*,7,0,-32,-2
CN(c1ncc(C(F)(F)F)cc1Cl)N1C(=O)c2cccc(N)c2C1=O,2,-2,0,.,10*
CSc1nc2n(n1)C(C)C1=C(CCCC1=O)N2 (stereo not given),-139,6,0,-7,9.2*
Cc1nc(N2CCN(Cc3ccccc3)CC2)nc2c1C(=O)CC(C)C2 (stereo not given),68*,2,0,-6,-1
